Source: ChEMBL document CHEMBL3612004, “Primaquine-pyrimidine hybrids: synthesis and dual-stage antiplasmodial activity” (Eur J Med Chem, 2015)
Calls of active or inactive are those of the source. The calls are words filed in the database; no cut-off is given here.

Legend:
Plasmodium berghei [1] = assay: Antiplasmodial activity against liver-stage of Plasmodium berghei expressing firefly luciferase infected in human Huh-7 cells after 48 hrs by bioluminescence assay; type: functional, organism-based; settings: Huh-7, Liver
In short: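 Huh-7 hepatoma cells were grown in RPMI 1640 with 10% FBS, NEAA, glutamine and 10 mM HEPES pH 7, at 37 °C and 5% CO2, and seeded at 1.0 × 10^4 per well the day before. Compound medium went on about 1 h before fresh A. stephensi sporozoites of firefly-luciferase P. berghei, followed by centrifugation at 1700 g for 5 min. Luminescence was read 48 h post-infection, and IC50 came from dose–response.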

[2] = Cytotoxicity against human HuH7 cells assessed as effect on cell proliferation at 1 to 10 uM by Alamar Blue assay; type: cell-based; settings: huh-7, 10 µM
In short: (§1)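 Huh-7 viability was measured by Alamar Blue in parallel with the 48 h sporozoite infection assay, in RPMI 1640/10% FBS/HEPES medium at 37 °C and 5% CO2. The initial screen tested each compound at […], scoring cell confluence and proliferation.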

[3] = Cytotoxicity against human HuH7 cells assessed as cell viability by Alamar Blue assay; type: cell-based, Huh-7; in short: as §1
[4] = Selectivity index, ratio of CC50 for human HuH7 cells to IC50 for liver-stage of Plasmodium berghei expressing firefly luciferase infected in human Huh-7 cells; type: functional
Plasmodium falciparum = assay: Antiplasmodial activity against blood stage of chloroquine-sensitive Plasmodium falciparum NF54 by parasite lactate dehydrogenase assay; type: functional, organism-based
In short: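 Asexual P. falciparum was kept in continuous culture (modified Trager–Jensen) and read out by parasite lactate dehydrogenase. DMSO stocks were 20 mg/ml, tested as suspensions and diluted 2-fold in complete medium to 10 concentrations. Chloroquine and artesunate served as references. IC50 came from non-linear dose–response fitting; values are the mean of three observations.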

Plasmodium berghei [5] = assay: Antiplasmodial activity against Plasmodium berghei ANKA expressing luciferase infected in C57Bl/6J mouse assessed as reduction of liver parasite load at 50 mg/kg, po administered 8 hrs prior to parasite infection measured after 24 hrs; type: functional, organism-based; settings: in the assay text read “measured after 47 hrs” for “measured after 24 hrs”
In short: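 C57Bl/6J mice were inoculated intravenously with 5 × 10^3 luciferase-expressing P. berghei ANKA sporozoites from A. stephensi salivary glands. Drug was given at 50 mg/kg by oral gavage as a sunflower-oil suspension from a DMSO stock, 8 h before, at, and 24 h after infection; controls got vehicle. Livers were homogenized in guanidine thiocyanate denaturing solution 47 h post-infection to quantify parasite load.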

Plasmodium berghei [6] = assay: Ratio of primaquine IC50 to compound IC50 for liver-stage of Plasmodium berghei expressing firefly luciferase infected in human Huh-7 cells; type: functional

Structure (SMILES) | IC50 (Plasmodium berghei [1]) | Activity [2] | CC50 [3] | Ratio CC50/IC50 [4] | IC50 (Plasmodium falciparum) | Activity (Plasmodium berghei [5]) | Ratio IC50 (Plasmodium berghei [6])
O=C1C(O)=C([C@H]2CC[C@H](c3ccc(Cl)cc3)CC2)C(=O)c2ccccc21 [ATOVAQUONE] | 0.0018 µM |  |  |  |  |  | 
CCOC(=O)c1c(C)nc(NCCCC(C)Nc2cc(OC)cc3cccnc23)nc1C (stereo unspecified) | 1.86 µM | Non-toxic | 61 µM | 32.6 | 3.78 µM |  | 
COc1cc(NC(C)CCCNc2nc(C)c(C(=O)OC(C)C)c(-c3ccccc3[N+](=O)[O-])n2)c2ncccc2c1 (stereo unspecified) |  | Non-toxic |  |  | 2.79 µM |  | 
C[C@H]1[C@H](OC(=O)CCC(=O)O)O[C@@H]2O[C@@]3(C)CC[C@H]4[C@H](C)CC[C@@H]1[C@@]24OO3 [ARTESUNATE] |  |  |  |  | 0.0044 µM |  | 
COc1cc(NC(C)CCCNc2nc(C)c(C(=O)OC(C)C)c(-c3ccc([N+](=O)[O-])cc3)n2)c2ncccc2c1 (stereo unspecified) |  | Non-toxic |  |  | 1.93 µM |  | 
COc1cc(NC(C)CCCNc2nc(C)c(C(=O)OC(C)C)c(-c3cccc([N+](=O)[O-])c3)n2)c2ncccc2c1 (stereo unspecified) | 1.5 µM | Non-toxic | > 100 µM | >66.6 | 2.67 µM | inactive | 
COc1cc(NC(C)CCCNc2nc(C)c(C(=O)OC(C)C)c(-c3ccccc3)n2)c2ncccc2c1 (stereo unspecified) |  | Non-toxic |  |  | 4.8 µM |  | 
COc1cc(NC(C)CCCN)c2ncccc2c1 (stereo unspecified) [PRIMAQUINE] | 8.43 µM |  |  |  | 0.892 µM |  | 
COC(=O)c1c(C)nc(NCCCC(C)Nc2cc(OC)cc3cccnc23)nc1C (stereo unspecified) |  | Non-toxic |  |  | 2 µM |  | 
CCOC(=O)c1c(C)nc(NCCCC(C)Nc2cc(OC)cc3cccnc23)nc1-c1ccc(OC)cc1 (stereo unspecified) | 1.57 µM | Non-toxic | > 100 µM | >63.6 | 3.28 µM |  | 
CCOC(=O)c1c(C)nc(NCCCC(C)Nc2cc(OC)cc3cccnc23)nc1-c1ccccc1 (stereo unspecified) | 1.26 µM | Non-toxic | > 100 µM | >79.3 | 4.32 µM |  | 6.7
CCOC(=O)c1c(C)nc(NCCCC(C)Nc2cc(OC)cc3cccnc23)nc1-c1ccc(F)cc1 (stereo unspecified) |  | Non-toxic |  |  | 3.43 µM |  | 
